A number with no mark means an inactive call. Records with an inconclusive call do not appear. Calls of active or inactive are those of the source.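 The calls were made as follows, unless noted: active = inhibition over a set limit, the all-compound mean plus 3 SD, in both replicate runs; inconclusive = over that limit in just one replicate run; inactive = at or under that limit in both runs.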
Legend:
[1] = S. cerevisiae growth inhibition in permissive medium (OD615), pilot counter-assay for S. cerevisiae lifespan shortening project, permissive growth control (AID 705;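 active = growth inhibition above 25% in both replicates, a cutoff set 3 SD above the mean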); conditions: OD615, 24 h, at 10 µM, active compounds read high
Summary of the method: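 Material: engineered DeaD yeast; Compound: one dose 10 µM, DMSO 0.25% final; Detection: absorbance (optical density) at 615 nm; Buffer or medium: permissive raffinose/galactose medium; Timing: 24 h exposure, 30 °C.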

[2] = S. cerevisiae growth inhibition in restrictive medium, OD615, pilot screen, restrictive growth control, yeast lifespan reduction project (AID 706;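 active = growth inhibition above a set limit, 3 SD over mean compound inhibition, in both replicates, cut at about 43% in these data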;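 also: modified DeaD lifespan yeast strain shifted to restrictive glucose medium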); conditions: OD615, 48 h, at 10 µM, active compounds read high
Summary of the method: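 Buffer or medium: restrictive glucose medium (CSMM-D); test system: modified S. cerevisiae; doses: single dose of 10 µM compound final, 0.25% DMSO; schedule: 48 h compound exposure at 30 °C; detection: absorbance (optical density) measured at 615 nm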

[3] = doxorubicin toxicity protection in MRP-1 cells – H69AR cells, CellTiter-Glo, duplicate, MRP-1 activator project, pilot screen (AID 807;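 active = viability increase at or above a cutoff of the median across tested compounds plus 3 SD, cut at about 8.5% in these data, passing the limit was not always enough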;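 also: compound pretreatment 18-22 h then 72 h combined with doxorubicin; 0% = doxorubicin alone and 100% = vehicle without doxorubicin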); conditions: H69AR viability with doxorubicin, CellTiter-Glo luminescence; at 10 µM; active compounds read high
[4] = viability of HCT116 without oncogenic beta-catenin – human colon tumor cells, pilot screen (AID 823;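 active = cell viability at or below a set limit in both duplicate runs, the limit being the all-compound median minus 4 SD, cut at about 23% in these data, passing the limit was not always enough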;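 also: 0% = wells killed by 20 µM Hyamine and 100% = untreated DMSO cell wells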); conditions: HCT116 beta-catenin knockout viability, CellTiter-Glo, 60 h; at 10 µM; active compounds read low
[5] = viability of PTEN-null HCT116 cells – cell-based, HCT116 clonal line, CellTiter-Glo, pilot screen (AID 824;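 active = viability at or below 27.92% in each of two runs, the all-compound median minus 4 SD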;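 also: 0% = 20 µM Hyamine control and 100% = vehicle cell control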); conditions: HCT116 PTEN-deleted viability, 60 h, at 10 µM, active compounds read low
[6] = RAM pathway blockade in budding yeast – dse1pr::URA3 reporter, 5-FOA selection, pilot screen (AID 869);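 also: 0% = DMSO wells with no growth and 100% = 10 µM 1-NA-PP1 with full growth; RAM network block rescues cells from 5-FOA so hits raise OD615 growth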; conditions: S. cerevisiae dse1pr::URA3 5-FOA growth, OD615, 2 d, at 10 µM, active compounds read high
[7] = RAM signaling pathway blockade in yeast – S. cerevisiae, Pdr1DBD-CYC8 efflux-inhibited sensitized strain, primary screen (AID 1298;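 active = RAM network inhibition above 8.4% in each of two replicates, 3 SD over the compound average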;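 also: 0% = DMSO untreated cells without growth and 100% = 10 µM 1-NA-PP1 full growth; higher means more yeast growth rescued from 5-FOA killing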); conditions: S. cerevisiae cbk1-as DSE1-URA3 strain, 5-FOA growth OD615, 2 d; at 50 µM; active compounds read high

SMILES	growth inhibition [1]	growth inhibition [2]	viability increase [3] [%]	viability [4]	viability [5]	inhibition [6]	RAM network inhibition [7] [%]
Cc1ccc2c(c1)C1CN(C)CCC1N2C(=O)c1ccco1 (centres undefined)	-2.01%	-12.5%	-3.67	85.4%	91.9%	1.32%	2.85
C=Cn1ccnc1P(=S)(c1cc(N(CC)CC)ns1)c1nccn1C=C	-0.585%	21.8%	-0.61	92.1%	90.5%	1.49%	2.27
CC(=O)Nc1ccc(OC(=O)N(C)c2ccccc2)cc1	1.69%	-3.19%	0.24	105%	100%	3.04%	3.59
OC12CCCCC1C(c1ccccc1)NCC2 (centres undefined)	-3.8%	-17.1%	-2.28	102%	102%	3.24%	3.17
O=c1cccc2n1CC1CC2CN(C(c2ccccc2)c2sc3ncnn3c2O)C1 (centres undefined)	4.58%	3.32%	-1.49	93.8%	96.8%	1.01%	1.32
CN(C)C(=O)Oc1ccc(C(=O)c2ccccc2)cc1	-2.66%	5.16%	1.59	101%	95.1%	0.43%	0.92
Nc1ccc(S(=O)(=O)N2CCCCC2c2cccnc2)cc1 (centres undefined)	-3.15%	0.935%	-0.96	103%	104%	0.625%	-0.2
CC1CCCCN1CC(=O)c1ccc2cc[nH]c2c1 (centres undefined)	-4.76%	3.28%	-2.48	98.1%	89.4%	1.31%	2.76
CN(C)c1ccc(CN2CC=C(c3ccc(F)cc3)CC2)cc1	-15.2%	-10.7%	-2.99	86.6%	96.5%	1.31%	1.92
O=C(NC1(C(F)(F)F)Oc2ccccc2O1)N1CCC2(CC1)OCCO2	-4.29%	1.45%	-5.11	51.5%	79.8%	0.465%	0.45
CN1C(=O)C(Cc2cccs2)C(=O)N(C)C1=O	-5.75%	-4.64%	0	100%	98.9%	0.795%	4.94
COc1cccc(OCC(=O)N2CCN(C)CC2)c1	5.64%	11.5%	0.31	99.8%	102%	0.505%	0.31
Cn1c(O)c(C(=NCCN2CCCCC2)c2ccccc2Cl)c(=O)n(C)c1=O	-15%	-13.6%	-0.81	87.3%	93.8%	-0.185%	0.48
Cc1cccnc1-n1c(-c2ccco2)nc2ccccc2c1=O	-5.46%	-8.26%	-0.56	100%	101%	0.59%	-0.22
Clc1cccc(CN2CCCCC2c2cccnc2)c1 (centres undefined)	-8.37%	-2.08%	0.65	81.9%	85.3%	1.16%	-0.74
CCCCP(=O)(O)c1ccccc1	-5.46%	-11.7%	-0.51	101%	95.4%	1.03%	3.03
CC1(C)C(c2ccccc2)=NC(c2cccnc2)=[N+]1[O-]	-4.62%	-3.12%	1.13	98.7%	89.4%	-0.02%	-0.36
CC12CN3CC(C)(CN(C1)P3(=O)Oc1ccccc1)C2=O (centres undefined)	-3.04%	-8.29%	-0.06	101%	97.9%	2.22%	3.62
O=c1cccc2n1CC1CC2CN(c2ncnc3c2cnn3-c2ccccc2)C1 (centres undefined)	-14.6%	-18.5%	-1.4	101%	101%	1.7%	1.58

SMILES	growth inhibition [1]	growth inhibition [2]	viability increase [3] [%]	viability [4]	viability [5]	inhibition [6]	RAM network inhibition [7] [%]
O=C1CC(N2CC=C(c3ccccc3)CC2)C(=O)N1c1ccc(F)cc1 (centres undefined)	-7.4%	-4.17%	3.41	98.8%	97.3%	0.99%	5.39
Cn1cc(C(=O)c2ccccc2)c2ccccc21	-1.98%	0.835%	-1.92	80.8%	87.1%	0.46%	-3.38
O=C(O)C1CSC(c2cccnc2)N1 (centres undefined)	-3.98%	-8.32%	-1.05	99.3%	106%	3.04%	2.35
O=C(Cc1ccccc1)Oc1cccc(N2C(=O)CCC2=O)c1	-15.7%	-12.2%	-0.69	101%	94.8%	1.23%	3.42
OC12Oc3ccccc3C=C1N1CCC2CC1 (centres undefined)	1.47%	-1.35%	0.26	99.1%	96.8%	1.48%	0.26
COc1ccc2[nH]c(C)c(CCN3CCC(=O)C(C)C3C)c2c1 (centres undefined)	-4.37%	-10.2%	-2.73	87.1%	93.1%	0.27%	3.24
O=C(CN1CC(c2ccccc2)CC1=O)Nc1cccc(F)c1 (centres undefined)	-10.1%	-5.42%	-4.37	98.3%	96.5%	1.39%	4.67
O/N=C/c1c[nH]c2ccccc12	4.87%	0.865%	-4.62	99.9%	94.4%	2.54%	3.59
CCOc1ccccc1C1SCC(=O)Nc2c1c(=O)[nH]n2C(CC)CC (centres undefined)	-3.42%	-8.7%	-0.06	93.5%	93.3%	1.07%	0.37
CCCCCn1c(=O)c(C(=O)Nc2ccncc2)c(O)c2ccccc21	92.1% (active)	100% (active)	-8.28	13.2% (active)	9.96% (active)	-0.43% [strain carries analog-sensitive mutant Cbk1 kinase]	-1.36
O=C(c1ccc2c(c1)OCO2)N1CCC2(CC1)OCCO2	-5.96%	-4.21%	1.06	102%	97.1%	0.85%	-1.11
O=c1cccc2n1CC1CC2CN(C(c2cccc(F)c2)c2sc3ncnn3c2O)C1 (centres undefined)	-2.99%	-4.42%	-0.98	105%	111%	2.02%	-0.21
CCOc1ccc(-n2c(CC)nc3ccccc3c2=O)cc1	-2.47%	-8.86%	-1.18	88%	89.8%	1.81%	3.89
CC(=O)c1cccc(NC2=NCC(C)S2)c1 (centres undefined)	-9.46%	-13.1%	-0.51	106%	93.9%	2.77%	2.41
O=C(O)c1cc2ccccc2oc1=O	-21.9%	-5.03%	-0.27	103%	99.6%	1.08%	1.06
O=C(CN1CCOCC1)c1ccc2cc[nH]c2c1	-10.7%	-1.26%	0.03	105%	108%	0.035%	1.57
Cc1ccc2c(c1)C1CN(C)CCC1N2C(=O)Cn1nnc(-c2ccccc2F)n1 (centres undefined)	6.06%	-9.18%	-5.58	85.2%	83.8%	0.18%	3.31
Cc1ccnc(-n2c(C)nc3ccccc3c2=O)c1	-1.76%	-3.79%	-2.48	90.8%	90.7%	0.27%	-0.81
